Test results taken from ChEMBL document CHEMBL4513216, “Probing the Open Global Health Chemical Diversity Library for Multistage-Active Starting Points for Next-Generation Antimalarials” (ACS Infect Dis, 2020).

Experiment: Toxicity liver stage against HepG2, at 10uM
Assay type: cell-based
Design: test concentration 10 uM, cell line HepG2-A16-CD81EGFP
Conditions: human, HepG2-A16-CD81EGFP cells; read-out: INHIBITION
Summary of the method: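 Uninfected HepG2-A16-CD81EGFP cells, 3 × 10^3 per well, 1536-well, plated on prespotted compound at 10 μM final, parasite-free screening media added to match infected plates; puromycin 10 μM positive, DMSO 0.5% negative; run in parallel with 48 h PbLuc assay at 37 °C, 5% CO2; viability by CellTiter-Glo luminescence, normalized to controls.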

Row | Compound | cytotoxicity at 10 µM [%]
1 | COc1ccc2cnn(CC(=O)NC3CCCC3)c(=O)c2c1OC | -2.86
2 | CC1(C)OCC2(CO1)CN(S(=O)(=O)c1ccc(Br)s1)C2 | -7.31
3 | COc1ccc(S(=O)(=O)Nc2cnc(N(C)C)nc2)cc1 | -4.45
4 | COCC1CN(C(=O)c2cnc(C)cn2)Cc2ncnn2C1 (stereo not given) | 2.31
5 | Cc1nn(C)cc1-c1cc(C(F)(F)F)nc(NC2CCN(C)CC2)n1 | 11.7
6 | COc1c(C(=O)NCc2cnn(C)c2C)nnn1Cc1ccccc1 | -11.3
7 | O=C(NC[C@]1(O)CN(Cc2ncccc2F)C[C@H]1O)c1cc[nH]n1 | -6.07
8 | CN1CCC(c2nnc3n2CCN(S(=O)(=O)c2ccccc2)C3)CC1 | -2.02
9 | COc1cc2c(cc1CN1CCc3sccc3C1C)OCCO2 (stereo not given) | 8.92
10 | CN1CCCC1c1cncc(C(=O)NCc2ccccc2)n1 (stereo not given) | -1.67
11 | c1cnc(N2CCC(OCCN3CCCCC3)C2)nc1 (stereo not given) | -47.3
12 | COc1ccc(Br)cc1NCC(=O)NC(C)(C#N)C1CC1 (stereo not given) | 23.4
13 | Cc1oc(C)c(C(=O)Nc2ccccn2)c1C | -9.78
14 | COCCCN1Cc2cccc(NC(=O)c3ccccc3C)c2C1 | 13.4
15 | Cc1cc(NC(=O)N2CCN(C)CC2C)n(C)n1 (stereo not given) | 9.92
16 | COc1ccc(S(=O)(=O)NC(=O)c2cscn2)cc1C | 6.84
17 | Cc1c(C(=O)NC(C)CC(=O)c2cccs2)cnn1C (stereo not given) | -8.71
18 | CC(=O)NCCCSC1CCN(c2c(F)cccc2F)C1=O (stereo not given) | -6.35
19 | Cc1ccc(C2CCCN2S(=O)(=O)N(C)Cc2nccn2C)o1 (stereo not given) | -0.787
20 | NC(=O)c1cccc(NC(=O)CSc2ccc3c(c2)CCC3)c1 | 21.4
21 | COC(=O)c1ccc(NC(=O)CN2CCCCC2C2OCCO2)cc1 (stereo not given) | 42.5
22 | O=C(Nc1cccc(N2CCN(CC3CC3)CC2)c1)C1CCOC1 (stereo not given) | 1.68
23 | CCNc1nnc(SCC(=O)N2CCN(Cc3ccc(Cl)s3)CC2)s1 | 15.2
24 | CN(CC(F)(F)F)C(=O)COc1nc(Cc2ccc(F)cc2)no1 | 9.36
25 | Cc1n[nH]c(C2CN(C(=O)c3scnc3C)CCO2)n1 (stereo not given) | 10.6
26 | O=C(NCC(=O)N1CC2(CCCC2)c2c(F)cccc21)C1CC1 | -3.47
27 | CS(=O)(=O)Cc1nc(CNc2c(F)cc(F)cc2F)cs1 | -4.73

Row | Compound | cytotoxicity at 10 µM [%]
28 | COc1ccnc(NCC2CN(C3CC3)CCO2)n1 (stereo not given) | -7.97
29 | Cc1ccccc1C(NC(=O)Cn1cc(C2CC2)nn1)C1CC1 (stereo not given) | -1.03
30 | c1cc(-c2nnc(C3(c4ccc5c(c4)OCO5)CCOCC3)o2)ccn1 | -0.973
31 | COc1ccc(Cn2nnnc2SCC2CCCN(C)C2)cc1 (stereo not given) | -1.33
32 | Cc1nnc(SC2CCN(c3sccc3C#N)C2=O)[nH]1 (stereo not given) | 7.25
33 | COc1ccc(S(=O)(=O)N2CC(CC(=O)O)c3ccccc32)cc1 (stereo not given) | 6.04
34 | Cc1cc(C)cc(CNc2ccc(C(=O)NC(C)CO)cc2)c1 (stereo not given) | -5.48
35 | Cc1cc(C(=O)N(C)C)c2c(Br)cccc2n1 | -6.4
36 | CC(c1cc(F)ccc1F)N(C)CCS(=O)(=O)CCC(N)=O (stereo not given) | -47
37 | CCOCc1nnc(NCc2cccc(C)c2)o1 | 16.3
38 | Cc1ccc(Cl)c2c1C1(NC(=O)c3cccnc3N1)C(=O)N2 (stereo not given) | 11.9
39 | CCn1nc(C)cc1C(=O)N1C[C@@H]2C[C@@H](c3nnc(C)[nH]3)O[C@@H]2C1 | -1.87
40 | Cn1nccc1C(=O)N1C[C@@H]2CN(S(C)(=O)=O)CCO[C@@H]2C1 | 9.61
41 | O=C(c1ncccn1)N1CCC[C@]2(C[C@H](OCC3CC3)CO2)C1 | -86
42 | O=C(CO)N1C[C@H]2CN(Cc3cccc(F)c3)C(=O)[C@H]2C1 | -82.3
43 | Cn1cnc2c1C(COCC1CCOCC1)CN(C(=O)c1ccoc1)C2 (stereo not given) | -7.8
44 | O=C1CCC2(CCN(Cc3ccoc3)CC2)N1OCc1ccccc1F | 2.37
45 | O=C1N(Cc2cccc(F)c2F)CCCC1(O)CNCc1ccccc1 (stereo not given) | -9.45
46 | CCc1c(C(=O)N2CCC3(CCCN(CCO)C3=O)C2)csc1C (stereo not given) | -128
47 | Cc1n[nH]c(C)c1CN(C)C(C(=O)O)c1c(F)cccc1OC(C)C (stereo not given) | -56.1
48 | CN1CCC(c2n[nH]c(=O)n2CC2CCCCC2)CC1 | -45.2
49 | COc1ccc(OC)c(-n2cnnc2CCN)c1 | 9.83
50 | Cc1ncsc1CCN(C)C(=O)CN1CCOc2ccccc2C1 | 5.72
51 | CC1=CC[C@@H]2CN(C(=O)c3ccc(-c4nc[nH]n4)cc3)C[C@@H]2C1 | 0.417
52 | Cc1nc(NC2(CN3CCCCC3)CCCCC2)c2cnn(C)c2n1 | 3.94
53 | CCc1nn(C)c(Cl)c1CN1CCN(c2ccc(C(N)=O)cn2)CC1 | 9.83
54 | CCCn1cc(C(=O)NC(CC(=O)O)c2ccccc2F)c(C)n1 (stereo not given) | -43.9

Row | Compound | cytotoxicity at 10 µM [%]
55 | CN(Cc1ccccc1)C1(C(=O)NCC(N)=O)Cc2ccccc2C1 | 2.45
56 | Cc1ncccc1OC1(C(=O)NCc2noc(C(C)C)n2)CCNCC1 | 5.68
57 | Cc1cn(CCn2ccnc2-c2sccc2C)nn1 | 15.9
58 | CSc1ncc(C(=O)N2CCC(O)(CN3CCOCC3)C(C)(C)C2)cn1 (stereo not given) | -2.16
59 | CSCC1CCN(C(=O)Cn2ncc(N3CCCCC3)cc2=O)CC1 | -3.95
60 | NCCC1CN(Cc2cnc3c(-c4ccccc4)cnn3c2)CCO1 (stereo not given) | -3.92
61 | Cc1noc(C)c1C1CCCN1C(=O)CN1C(=O)OC(C)(C)C1=O (stereo not given) | -2.57
62 | CCNc1ccnc(N2CCCC(CCOC)(C(=O)O)C2)n1 (stereo not given) | 2.84
63 | COCCN(C)C[C@H]1CC[C@@H](Cc2ccc3c(cnn3C)c2)O1 | 0.255
64 | CCCc1nnc(N2CCC(N3CCCC(O)C3)CC2)o1 (stereo not given) | 13.6
65 | CO[C@@]1(C)C[C@@H](O)C12CCN(C(=O)c1ccccc1C(C)=O)CC2 | 3.51
66 | COc1cc(CNc2ccc(C)c(Cl)c2)ccc1OCC(N)=O | 7.1
67 | COc1cccc(OCC2CCCN(c3cc(C(N)=O)ccn3)C2)c1 (stereo not given) | 2.13
68 | COC(=O)CCC(=O)N1CCc2[nH]nc(-c3ccc4c(c3)OCO4)c2C1 | -8.28
69 | Cc1cc(-c2cnn(CCNC(=O)C3CCCO3)c2C2CC2)on1 (stereo not given) | -4.07
70 | CN(C)Cc1ccnc(C2CCCN2Cc2ccncc2)n1 (stereo not given) | 1.36
71 | Clc1ccc(CN2CCCCC2Cn2cncn2)c2ncccc12 (stereo not given) | -4.66
72 | COc1ccc(CN2CCn3cc(CNC(=O)CC4CC4)nc3C2)cc1 | -82.6
73 | COc1ccc(CN2C[C@@H]3COC[C@H](N4CCN(C)CC4)[C@@H]3C2)cc1 | -85.6
74 | O=C(NC1CCCCC1)N1CCc2onc(COc3cccnc3)c2C1 | -69.9
75 | CCCS(=O)(=O)N1C[C@H](N(C)Cc2ccco2)[C@@H]2OCCC[C@@H]21 | -78.4
76 | O=C(NCc1ccccn1)[C@@H]1CC[C@@H]2[C@@H](CCN2c2ncc(F)cn2)O1 | -74.8
77 | O=c1cccnn1CC1CN(Cc2ccsc2)Cc2nccn2C1 (stereo not given) | 1.31
78 | O=C(c1cccnc1)N1CCC2(CC1)CNc1c(F)cccc12 | -1.02
79 | COc1ccc(-c2cc(C3=NC(=CN4CCN(C)CC4)NO3)[nH]n2)cc1 | -17.8
80 | CCc1nc(C)c(C(=O)N2C[C@@H]3CC[C@H]2CN(S(=O)(=O)N(C)C)C3)s1 | 25
